Data: ChEMBL document CHEMBL4610127, “Novel Autotaxin Inhibitor for the Treatment of Idiopathic Pulmonary Fibrosis: A Clinical Candidate Discovered Using DNA-Encoded Chemistry” (J Med Chem, 2020)

Assays:
[1] = biological target: Autotaxin (Mus musculus, UniProt Q9R1E6); assay: Inhibition of autotaxin in mouse plasma assessed as reduction in LPA (18:2) production incubated for 2 hrs LC-MS-/MS analysis; format: cell-free
[2] = biological target: Autotaxin (Mus musculus) (UniProt Q9R1E6); assay: Potency index, ratio of IC50 for GLPG1690 to IC50 for test compound for inhibition of autotaxin in mouse plasma assessed as reduction in LPA (18:2) production incubated for 2 hrs LC-MS-/MS analysis; format: cell-free
[3] = biological target: Autotaxin (Homo sapiens, UniProt Q13822); assay: Potency index, ratio of IC50 for GLPG1690 to IC50 for test compound for inhibition of autotaxin in human plasma assessed as reduction in LPA (18:2) production incubated for 2 hrs LC-MS-/MS analysis; format: cell-free
[4] = Protein binding in human plasma; format: ADME, cell-free; settings: read-out: PPB (converted)
[5] = Time above IC90 in mouse at 30 mg/kg, po; format: ADME, organism-based; settings: in vivo
[6] = biological target: Cytochrome P450 3A4 (Homo sapiens, UniProt P08684); assay: Inhibition of CYP3A4 (unknown origin); format: ADME
Cytochrome P450 3A4, sequence (P08684 whole entry): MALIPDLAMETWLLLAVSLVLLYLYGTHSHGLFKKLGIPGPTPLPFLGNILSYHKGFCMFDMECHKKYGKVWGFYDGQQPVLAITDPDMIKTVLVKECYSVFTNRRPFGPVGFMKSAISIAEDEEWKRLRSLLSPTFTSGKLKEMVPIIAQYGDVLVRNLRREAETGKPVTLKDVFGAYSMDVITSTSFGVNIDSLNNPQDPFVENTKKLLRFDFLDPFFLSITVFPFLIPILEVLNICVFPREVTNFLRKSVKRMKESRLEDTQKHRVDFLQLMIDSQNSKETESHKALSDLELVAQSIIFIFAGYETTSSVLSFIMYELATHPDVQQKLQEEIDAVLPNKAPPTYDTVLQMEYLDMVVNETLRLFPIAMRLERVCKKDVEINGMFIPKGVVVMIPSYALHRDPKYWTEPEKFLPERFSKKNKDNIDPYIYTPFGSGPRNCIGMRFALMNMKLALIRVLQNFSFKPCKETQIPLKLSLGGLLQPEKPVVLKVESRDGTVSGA

[7] = biological target: Cytochrome P450 2D6 (Homo sapiens, UniProt P10635); assay: Inhibition of CYP2D6 (unknown origin); format: ADME
Cytochrome P450 2D6, sequence (P10635 whole entry): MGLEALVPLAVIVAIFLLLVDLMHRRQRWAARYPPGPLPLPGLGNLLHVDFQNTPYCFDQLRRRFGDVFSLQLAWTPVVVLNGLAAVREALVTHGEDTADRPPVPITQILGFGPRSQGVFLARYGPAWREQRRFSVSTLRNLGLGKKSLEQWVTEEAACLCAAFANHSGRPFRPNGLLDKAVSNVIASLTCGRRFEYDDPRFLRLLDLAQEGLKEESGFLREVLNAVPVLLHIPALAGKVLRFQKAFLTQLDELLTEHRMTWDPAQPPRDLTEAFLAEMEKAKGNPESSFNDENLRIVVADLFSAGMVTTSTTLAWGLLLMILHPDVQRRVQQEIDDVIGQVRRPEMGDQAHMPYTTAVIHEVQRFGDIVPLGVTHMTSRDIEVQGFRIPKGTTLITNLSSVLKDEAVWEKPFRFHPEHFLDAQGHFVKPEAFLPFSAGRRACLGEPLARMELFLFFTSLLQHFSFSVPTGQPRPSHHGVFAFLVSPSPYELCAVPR

[8] = biological target: T1, Cytochrome P450 1A2 (Homo sapiens, UniProt P05177); assay: Inhibition of CYP1A2 (unknown origin); format: ADME
T1 sequence (P05177 whole entry): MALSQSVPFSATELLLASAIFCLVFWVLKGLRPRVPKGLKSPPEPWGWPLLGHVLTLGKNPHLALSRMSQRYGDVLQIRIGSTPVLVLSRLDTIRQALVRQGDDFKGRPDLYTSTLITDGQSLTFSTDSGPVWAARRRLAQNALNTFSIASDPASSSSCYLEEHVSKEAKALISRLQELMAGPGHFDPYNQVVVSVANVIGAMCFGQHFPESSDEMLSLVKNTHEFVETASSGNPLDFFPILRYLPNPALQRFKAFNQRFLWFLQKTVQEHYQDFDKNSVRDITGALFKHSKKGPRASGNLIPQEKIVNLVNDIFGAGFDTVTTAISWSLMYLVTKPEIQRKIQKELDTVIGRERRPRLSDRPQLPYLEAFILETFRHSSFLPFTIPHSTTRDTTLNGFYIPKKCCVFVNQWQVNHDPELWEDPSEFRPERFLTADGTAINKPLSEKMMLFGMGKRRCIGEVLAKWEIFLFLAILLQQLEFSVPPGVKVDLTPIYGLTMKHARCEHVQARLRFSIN

[9] = biological target: Cytochrome P450 2C9 (Homo sapiens, UniProt P11712); assay: Inhibition of CYP2C9 (unknown origin); format: ADME
Cytochrome P450 2C9, sequence (P11712 whole entry): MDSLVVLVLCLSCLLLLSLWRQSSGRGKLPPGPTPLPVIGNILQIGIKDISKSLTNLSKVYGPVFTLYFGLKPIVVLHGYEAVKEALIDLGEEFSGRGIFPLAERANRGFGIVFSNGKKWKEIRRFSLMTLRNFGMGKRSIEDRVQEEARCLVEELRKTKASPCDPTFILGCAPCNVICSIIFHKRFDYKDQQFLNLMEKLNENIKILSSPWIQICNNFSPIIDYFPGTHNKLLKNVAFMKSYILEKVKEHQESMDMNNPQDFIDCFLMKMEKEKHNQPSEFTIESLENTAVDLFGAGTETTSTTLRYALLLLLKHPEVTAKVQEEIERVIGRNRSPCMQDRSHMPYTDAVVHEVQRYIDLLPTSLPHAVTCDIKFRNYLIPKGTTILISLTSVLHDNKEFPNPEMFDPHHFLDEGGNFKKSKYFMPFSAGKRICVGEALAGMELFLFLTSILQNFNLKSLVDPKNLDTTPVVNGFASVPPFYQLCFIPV

[10] = biological target: Cytochrome P450 2C19 (Homo sapiens, UniProt P33261); assay: Inhibition of CYP2C19 (unknown origin); format: ADME
Cytochrome P450 2C19, sequence (P33261 whole entry): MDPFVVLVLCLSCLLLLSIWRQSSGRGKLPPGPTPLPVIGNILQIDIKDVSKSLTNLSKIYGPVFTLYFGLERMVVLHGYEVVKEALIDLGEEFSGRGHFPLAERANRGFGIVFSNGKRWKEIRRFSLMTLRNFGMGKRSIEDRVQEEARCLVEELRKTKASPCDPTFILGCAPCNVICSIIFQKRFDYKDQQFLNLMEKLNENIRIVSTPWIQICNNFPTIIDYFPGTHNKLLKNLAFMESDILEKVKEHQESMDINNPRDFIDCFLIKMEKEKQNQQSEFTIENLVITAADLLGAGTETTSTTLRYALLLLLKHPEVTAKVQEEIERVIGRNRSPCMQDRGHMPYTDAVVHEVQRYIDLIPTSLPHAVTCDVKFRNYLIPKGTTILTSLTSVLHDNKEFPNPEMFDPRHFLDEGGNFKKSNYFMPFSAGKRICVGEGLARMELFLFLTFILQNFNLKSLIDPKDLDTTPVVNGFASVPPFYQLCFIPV

[11] = biological target: Lysophosphatidic acid receptor 2 (Homo sapiens, UniProt Q9HBW0); assay: Inhibition of LPAR2 (unknown origin)
Lysophosphatidic acid receptor 2, sequence (Q9HBW0 whole entry): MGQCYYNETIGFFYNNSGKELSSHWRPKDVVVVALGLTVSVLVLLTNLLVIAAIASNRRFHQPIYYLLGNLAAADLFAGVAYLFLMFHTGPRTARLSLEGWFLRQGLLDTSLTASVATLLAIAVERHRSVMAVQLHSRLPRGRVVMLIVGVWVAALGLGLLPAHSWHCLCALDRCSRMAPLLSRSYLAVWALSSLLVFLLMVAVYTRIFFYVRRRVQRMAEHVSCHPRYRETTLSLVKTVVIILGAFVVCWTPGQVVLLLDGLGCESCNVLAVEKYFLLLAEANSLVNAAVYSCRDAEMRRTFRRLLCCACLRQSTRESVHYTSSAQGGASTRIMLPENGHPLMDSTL

[12] = Half life in human liver microsomes; format: ADME, Microsome
[13] = system: Rattus norvegicus; assay: Inhibition of LPA (20:4) production in rat at 0.1 to 30 mg/kg, po measured after 4 hrs by LC-MS/MS analysis; format: functional, organism-based
Summary of the method: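 Rats dosed orally across a dose range. LPA 20:4 and compound levels measured by LC-MS/MS in blood at 4 h post-dose. LPA 20:4 chosen because it is more abundant in rats. Average percent inhibition of LPA plotted against plasma compound level to derive IC50.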

[14] = system: Mus musculus; assay: Anti-fibrotic activity in C57BL/6 mouse model of bleomycin-induced lung fibrosis assessed as reduction in hydroxyproline levels at 30 to 300 mg/kg, po BID dosed until day 21 starting one day prior to bleomycin treatment; format: functional; settings: C57BL/6, po, read-out: MED
Summary of the method: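 Mice given oral BID doses (30, 100 or 300 mg/kg) starting one day before bleomycin. Killed 21 days after bleomycin; lung fibrosis scored by hydroxyproline in one group. GLPG1690 at 30 and 100 mg/kg BID as control. Hydroxyproline plotted per mouse; medians and p-values against bleomycin + vehicle.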

[15] = Half life in mouse at 10 mg/kg, po; format: ADME, organism-based; settings: in vivo
[16] = Oral bioavailability in mouse at 10 mg/kg; format: ADME, organism-based; settings: in vivo
[17] = Cmax in rat at 5 mg/kg, po; format: ADME, organism-based; parameters: dose 5 mg/kg, route oral; settings: in vivo
[18] = Clearance in dog at 1 mg/kg, iv; format: ADME, organism-based, Canis lupus familiaris; settings: in vivo
[19] = Half life in dog at 1 mg/kg, iv; format: ADME, organism-based, Canis lupus familiaris; settings: in vivo
[20] = AUClast in dog at 1 mg/kg, po; format: ADME, organism-based, Canis lupus familiaris; parameters: dose 1 mg/kg, time 0 - last, route oral; settings: in vivo
[21] = Oral bioavailability in dog at 1 mg/kg; format: ADME, organism-based, Canis lupus familiaris; settings: in vivo

**Q.** Which results are given for `CC(C)[C@@H](NC(=O)c1cc(C(F)(F)F)ccc1F)C(=O)N1CCC2(CC1)C(=O)N(C)C(=O)N2c1ccc2[nH]ncc2c1`?
**A.** IC50 [1]: 0.007 µM; Ratio IC50 [2]: 60; Ratio IC50 [3]: 20; fraction unbound [4]: 0.113; Time [5]: 12 h; IC50 [6]: > 50 µM; IC50 [7]: > 50 µM; IC50 [8]: > 50 µM; IC50 [9]: 10.4 µM; IC50 [10]: 46 µM; IC50 [11]: > 10 µM; half-life [12]: 8.88 h; IC50 [13]: 0.0065 µM; inhibition [13]: Dose-dependent effect; minimal effective dose [14]: 30 mg/kg; half-life [15]: 2.5 h; bioavailability [16]: 81%; Cmax [17]: 160 ng/mL; clearance [18]: 7.96 mL/min/kg; half-life [19]: 4.1 h; AUC(0-t) [20]: 3080 ng·h/mL; bioavailability [21]: 100%
